The source made the active and inactive calls. The calls are words filed in the database; no cut-off is given here.
Tests used:
[1] = system: MCF7; assay: Cytotoxicity against human MCF7 cells after 72 hrs by MTT assay; type: functional, cell-based; details: MCF7, 72 h
In short: (§1)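 Adherent cells were plated at 3000–6000 cells/well on day 0, according to doubling time. Compound was added as five 10-fold dilutions (1 × 10⁻⁸–1 × 10⁻⁴ M), with DMSO ≤0.1%, and incubated 72 h. Read-out was MTT absorbance converted to percentage growth versus untreated wells on the same plate. IC50 was obtained by linear regression between bracketing concentrations; the highest concentration was reported as ">" if not reached. Quadruplicates, three experiments.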

[2] = system: Vesicular stomatitis virus; assay: Antiviral activity against Vesicular stomatitis virus infected in human HeLa cells assessed as inhibition of virus-induced cytopathicity; type: functional, organism-based
In short: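 Confluent HeLa cultures were infected with 100 CCID50 of virus. Unadsorbed virus was removed after 1 h, and compound was added at serial concentrations (200, 40, 8…). Viral cytopathic effect was read when untreated virus-infected control wells reached full cytopathicity.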

[3] = system: Respiratory syncytial virus; assay: Antiviral activity against Respiratory syncytial virus infected in human HeLa cells assessed as inhibition of virus-induced cytopathicity; type: functional, organism-based
In short: (§2)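 Confluent cell monolayers in 96-well plates were inoculated with 100 CCID50 of virus. After 1 h adsorption, residual virus was removed. Cultures were then incubated with test compound at varying concentrations (200, 40, 8... µM). Viral cytopathicity was scored once it reached completion in untreated infected controls. Host cells: HEL for HSV-1 KOS and HSV-2 G; Vero for the Vero lines; HeLa for the HeLa lines.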

[4] = system: Mammalian orthoreovirus 1; assay: Antiviral activity against Reovirus 1 infected in Vero cells assessed as inhibition of virus-induced cytopathicity; type: functional, organism-based; in short: as §2
[5] = system: Sindbis virus; assay: Antiviral activity against Sindbis virus infected in Vero cells assessed as inhibition of virus-induced cytopathicity; type: functional, organism-based; in short: as §2
[6] = system: Vero; assay: Cytotoxicity against african green monkey Vero cells assessed as cell viability after 3 days by coulter counting; type: cell-based; details: chlorocebus sabaeus, 72 h
[7] = system: Human alphaherpesvirus 2; assay: Antiviral activity against HSV2 G infected in HEL cells assessed as inhibition of virus-induced cytopathicity; type: functional, organism-based; details: strain G; in short: as §2
[8] = system: Influenza B virus; assay: Antiviral activity against influenza B virus infected in MDCK cells assessed as inhibition of virus-induced cytopathicity; type: functional, organism-based
In short: (§3)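 MDCK cells, nearly confluent in microtiter plates, were infected with 100 CCID50 per well. After 1 h adsorption, the inoculum was washed off. Cells were incubated with graded compound concentrations (200, 40, 8…). Cytopathicity was recorded at completion in untreated infected controls.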

[9] = system: Human respirovirus 3; assay: Antiviral activity against Parainfluenza 3 infected in Vero cells assessed as inhibition of virus-induced cytopathicity; type: functional, organism-based; in short: as §2
[10] = system: Coxsackievirus B4; assay: Antiviral activity against Coxsackievirus B4 infected in human HeLa cells assessed as inhibition of virus-induced cytopathicity; type: functional, organism-based; in short: as §2
[11] = system: Coxsackievirus B4; assay: Antiviral activity against Coxsackievirus B4 infected in Vero cells assessed as inhibition of virus-induced cytopathicity; type: functional, organism-based; in short: as §2
[12] = system: HEL; assay: Cytotoxicity against HEL cells assessed as cell viability after 3 days by coulter counting; type: cell-based; details: human, 72 h
In short: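 HEL cells were seeded at 5 × 10³ cells/well and allowed to proliferate 24 h. Medium with test compound at different concentrations was then added, and cells were incubated 3 days at 37 °C. Cell number was counted by Coulter counter. CC50 (50% reduction in cell number versus untreated controls) was read from plots of cell number (% of control) against concentration.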

[13] = system: MDCK; assay: Cytotoxicity against MDCK cells assessed as cell viability after 3 days by coulter counting; type: cell-based, Canis lupus familiaris; details: dog, 72 h
[14] = system: SK-BR-3; assay: Cytotoxicity against human SK-BR-3 cells after 72 hrs by MTT assay; type: functional, cell-based; details: SK-BR-3, 72 h; in short: as §1
[15] = system: Influenza A virus; assay: Antiviral activity against influenza A virus H1N1; H3N2 infected in MDCK cells assessed as inhibition of virus-induced cytopathicity; type: functional, organism-based; in short: as §3
[16] = system: SW-620; assay: Cytotoxicity against human SW620 cells after 72 hrs by MTT assay; type: functional, cell-based; details: SW-620, 72 h; in short: as §1
[17] = system: MIA PaCa-2; assay: Cytotoxicity against human MIAPaCa2 cells after 72 hrs by MTT assay; type: functional, cell-based; details: MIA PaCa-2, 72 h; in short: as §1
[18] = system: HeLa; assay: Cytotoxicity against human HeLa cells after 72 hrs by MTT assay; type: functional, cell-based; in short: as §1
[19] = Cytotoxicity against human WI38 cells after 72 hrs by MTT assay; type: cell-based; details: WI-38, 72 h; in short: as §1
[20] = system: HeLa; assay: Cytotoxicity against human HeLa cells assessed as cell viability after 3 days by coulter counting; type: cell-based; details: 72 h
[21] = system: HEp-2; assay: Cytotoxicity against human Hep2 cells after 72 hrs by MTT assay; type: functional, cell-based; details: HEp-2, 72 h; in short: as §1
[22] = system: Vaccinia virus; assay: Antiviral activity against Vaccinia virus infected in HEL cells assessed as inhibition of virus-induced cytopathicity; type: functional, organism-based; details: Orthopoxvirus vaccinia
[23] = system: Vesicular stomatitis virus; assay: Antiviral activity against Vesicular stomatitis virus infected in HEL cells assessed as inhibition of virus-induced cytopathicity; type: functional, organism-based
[24] = system: Punta Toro virus; assay: Antiviral activity against Punta Toro virus infected in Vero cells assessed as inhibition of virus-induced cytopathicity; type: functional, organism-based; in short: as §2
[25] = system: Human alphaherpesvirus 1; assay: Antiviral activity against HSV1 KOS infected in HEL cells assessed as inhibition of virus-induced cytopathicity; type: functional, organism-based; in short: as §2

| Compound | IC50 [1] [µM] | inhibition [2] | inhibition [3] | inhibition [4] | inhibition [5] | Activity [6] | inhibition [7] | inhibition [8] | inhibition [9] | inhibition [10] | inhibition [11] | Activity [12] | Activity [13] | IC50 [14] [µM] | inhibition [15] | IC50 [16] [µM] | IC50 [17] [µM] | IC50 [18] [µM] | IC50 [19] [µM] | Activity [20] | also measured |
| --- | --- | --- | --- | --- | --- | --- | --- | --- | --- | --- | --- | --- | --- | --- | --- | --- | --- | --- | --- | --- | --- |
| Nc1ncnc2c1ncn2C/C=C\CNC(=O)c1ccccc1 | > 100 | inactive | inactive | inactive | inactive | Non-toxic | inactive | inactive | inactive | inactive | inactive | Non-toxic | Non-toxic | > 100 | inactive | > 100 | > 100 | > 100 | > 100 | Non-toxic | IC50 [21]: > 100 µM; inhibition [22]: inactive; inhibition [23]: inactive; inhibition [24]: inactive; inhibition [25]: inactive |
| Cc1cn(C/C=C\CNC(=O)c2ccccc2)c(=O)[nH]c1=O | > 100 | inactive | inactive | inactive | inactive | Non-toxic | inactive | inactive | inactive | inactive | inactive | Non-toxic | Non-toxic | > 100 | inactive | > 100 | > 100 | > 100 | 4.3 | Non-toxic | IC50 [21]: > 100 µM; inhibition [22]: inactive; inhibition [23]: inactive; inhibition [24]: inactive; inhibition [25]: inactive |
| Nc1nc(=O)n(C/C=C\CNC(=O)c2ccc(F)cc2)cc1F | > 100 | inactive | inactive | inactive | inactive | Non-toxic | inactive | inactive | inactive | inactive | inactive | Non-toxic | Non-toxic | > 100 | inactive | > 100 | > 100 | > 100 | > 100 | Non-toxic | IC50 [21]: 32.1 µM; inhibition [22]: inactive; inhibition [23]: inactive; inhibition [24]: inactive; inhibition [25]: inactive |
| Nc1ccn(C/C=C\CNC(=O)c2ccc(F)cc2)c(=O)n1 | > 100 | inactive | inactive | inactive | inactive | Non-toxic | inactive | inactive | inactive | inactive | inactive | Non-toxic | Non-toxic | > 100 | inactive | > 100 | > 100 | > 100 | 4 | Non-toxic | IC50 [21]: > 100 µM; inhibition [22]: inactive; inhibition [23]: inactive; inhibition [24]: inactive; inhibition [25]: inactive |
| O=C(NC/C=C\Cn1ccc(=O)[nH]c1=O)c1ccc(F)cc1 | 2.7 | inactive | inactive | inactive | inactive | Non-toxic | inactive | inactive | inactive | inactive | inactive | Non-toxic | Non-toxic | > 100 | inactive | > 100 | > 100 | > 100 | > 100 | Non-toxic | IC50 [21]: > 100 µM; inhibition [22]: inactive; inhibition [23]: inactive; inhibition [24]: inactive; inhibition [25]: inactive |
| Nc1ccn(C/C=C\CNC(=O)c2ccccc2)c(=O)n1 | 31.4 | inactive | inactive | inactive | inactive | Non-toxic | inactive | inactive | inactive | inactive | inactive | Non-toxic | Non-toxic | 72 | inactive | > 100 | > 100 | > 100 | 4.2 | Non-toxic | IC50 [21]: > 100 µM; inhibition [22]: inactive; inhibition [23]: inactive; inhibition [24]: inactive; inhibition [25]: inactive |
| O=C(NC/C=C\Cn1cc(F)c(=O)[nH]c1=O)c1ccccc1 | > 100 | inactive | inactive | inactive | inactive | Non-toxic | inactive | inactive | inactive | inactive | inactive | Non-toxic | Non-toxic | > 100 | inactive | > 100 | > 100 | > 100 | > 100 | Non-toxic | IC50 [21]: 87.5 µM; inhibition [22]: inactive; inhibition [23]: inactive; inhibition [24]: inactive; inhibition [25]: inactive |
| Cc1cn(C/C=C\CNC(=O)c2ccc(F)cc2)c(=O)[nH]c1=O | 24.1 | inactive | inactive | inactive | inactive | Non-toxic | inactive | inactive | inactive | inactive | inactive | Non-toxic | Non-toxic | > 100 | inactive | > 100 | > 100 | > 100 | 0.1 | Non-toxic | IC50 [21]: > 100 µM; inhibition [22]: inactive; inhibition [23]: inactive; inhibition [24]: inactive; inhibition [25]: inactive |
